TAAR1 agonist: human TAAR1 agonism; activation, % at 3 µM; CHO RD-HGA16 TAAR1, Fluo-8 calcium fluorescence; vehicle wells 0%, saturating PEA agonist 100%; 360,000 tested, 0.99% active;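 active = activation above the mean activation of all test compounds in the run plus 3 SD, cut at about 38% in these data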
Target sequence (Q96RJ0 whole entry, looked up): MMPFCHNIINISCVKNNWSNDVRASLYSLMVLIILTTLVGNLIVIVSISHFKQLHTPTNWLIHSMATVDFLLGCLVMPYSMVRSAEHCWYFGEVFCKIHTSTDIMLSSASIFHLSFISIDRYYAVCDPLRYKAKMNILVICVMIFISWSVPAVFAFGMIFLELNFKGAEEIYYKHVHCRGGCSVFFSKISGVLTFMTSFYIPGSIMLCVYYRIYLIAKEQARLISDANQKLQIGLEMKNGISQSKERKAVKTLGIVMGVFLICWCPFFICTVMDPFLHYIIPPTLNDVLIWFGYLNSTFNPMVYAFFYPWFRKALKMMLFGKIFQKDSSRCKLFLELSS
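Assay system: CHO-derived RD-HGA16 cells with stable Gα16 and human TAAR1; timing: 17-24 h seeding, 75 min 37 °C dye, 30 min RT; read-out: % activation from peak over basal fluorescence ratio, DMSO-to-PEA scaled; measured by: kinetic Fluo-8 calcium fluorescence; benchmarks: low control DMSO, high control PEA (EC100); doses: 3 µM single concentration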
Beta2AR agonist: human beta-2 adrenergic receptor agonism by FAP | Am2.2-beta2AR cells, FAP receptor internalization, flow cytometry | response, % (no concentration beside the values) | 340,000 tested, 0.43% active;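 active = response above a set limit, near 3 SD of response in nonfluorescent compounds, cut at about 42% in these data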
MC4R antagonist: antagonists of human melanocortin 4 receptor (MC4R) | P32245 | MC4R-expressing cells, MTII-stimulated cAMP, LANCE TR-FRET | inhibition, % at 6.5 µM | 360,000 tested, 0.48% active;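 active = inhibition above its plate's cutoff, the mean of tested wells on that plate plus 3 SD, cut at about 29% in these data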
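System: U2OS cells stably expressing human melanocortin 4 receptor (MC4R). Reagent: Melanotan II challenge after compound preincubation. Doses: 6.5 µM. Times: 30-min compound, 1-h challenge, 1-h detection, room temperature. Measured by: TR-FRET with Eu-cAMP and labeled anti-cAMP, 671 nm. Replicates: singlicate.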
TAAR1 antagonist: antagonists of human TAAR1; Q96RJ0; CHO RD-HGA16 TAAR1, Fluo-8 calcium fluorescence, antagonist; inhibition, % at 3 µM; 360,000 tested, 1.5% active; AID 624466;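 active = inhibition above a per-plate cutoff, the mean inhibition of test compounds on that plate plus 3 SD, cut at about 49% in these data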
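Assay system: RD-HGA16 CHO cells with stable hTAAR1 and Gα16 / Reagent: EC80 β-phenethylamine stimulus / Doses: 3 µM, single point / Timing: dye loading 75 min at 37 °C, then 30 min room temperature / Measured by: Fluo-8 intracellular calcium dye fluorescence, real-time kinetic reads / Controls: vehicle wells and EC80 agonist wells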
MC4R ag barr: human MC4R agonism via beta-arrestin | 360,000 tested, 0.98% active | AID 540308 | activation, % at 8.9 µM | U2OS MC4R beta-arrestin complementation, luminescence; percent of melanotan II response, DMSO zero;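 active = activation above a per-plate cutoff, the mean activation of sample wells on that plate plus 3 SD, cut at about 8% in these data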
HTR2A ag: agonists of mouse serotonin 5-HT2A receptor (HTR2A) | CHO-K1 mHTR2A beta-arrestin complementation, luminescence; percent of 30 µM serotonin response | activation, % at 7.6 µM | 360,000 tested, 0.66% active;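 active = activation above a run cutoff, the mean activation of all tested compounds plus 3 SD, cut at about 14% in these data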
Hits are given with their value; n = inactive; x = no result given. Compounds with a hit are over-represented: about 4.3% of the library has one in this group of screens.

SMILES	TAAR1 agonist	Beta2AR agonist	MC4R antagonist	TAAR1 antagonist	MC4R ag barr	HTR2A ag
COc1ccccc1NS(=O)(=O)c1cccc(NC(=O)c2cncc(Br)c2)c1	n	n	n	51.4	n	n
COc1ccc(/C(C)=N/NC(=O)c2ccncc2)cc1[N+](=O)[O-]	n	n	n	n	n	n
O=C(c1cc(-c2ccccc2)nc2ccccc12)N1CCN(c2ccccc2O)CC1	n	n	n	55	n	n
O=c1c(O)c(-c2cccs2)oc2ccccc12	45.4	n	n	n	n	n
O=C(N/N=C/c1ccc(Cl)cc1)c1sccc1OCc1ccc(F)cc1	n	55	n	n	n	n
Cc1ccc(NC(=O)c2cc([N+](=O)[O-])ccc2N2CCCC2)cc1	n	n	n	n	n	n
CC(=O)N(Cc1c(C)nn(-c2ccccc2)c1Cl)c1ccc(Cl)cc1	n	n	n	n	n	n
Cc1ccc(C(=O)CSc2nnc(-c3c[nH]c4ccccc34)o2)cc1	n	n	n	n	8.2	n
COc1ccccc1N1CCN(C(=O)c2cc3ccccc3[nH]2)CC1	n	n	n	53.3	n	n
CCc1nc2ccc(C(=O)Nc3cc(-c4ccccc4)ccc3OC)cn2c1N(C)Cc1nccs1	n	x	n	54	n	n
CNc1nc(NCc2ccccc2)c2sccc2n1	46	x	n	n	n	n
CN(C)c1ccc(-c2csc(C(O)c3cccc(Cl)c3)n2)cc1 (configuration not stated)	52	x	n	73	n	n
O=C(COC(=O)c1ccccc1Nc1ccc(SC(F)F)cc1)NC1CC1	n	n	n	n	n	n
O=C(NCCNc1nccc(C(F)(F)F)n1)c1cccs1	n	n	n	n	n	n
CCOc1ccc(-c2c(C(=O)N/N=C/c3c[nH]c4ccccc34)nnn2-c2nonc2N)cc1	n	n	n	52.9	n	n
CCOc1ccc(-c2nnc(SCC(=O)Nc3ccc4c(c3)c3ccccc3n4CC)n2N)cc1	n	n	n	n	30	n
Cc1ccc(NC(=O)CSc2nc3c([nH]c4ccccc43)c(=O)n2C)cc1	n	n	n	n	15.8	n
CCOc1cc(C(=O)CSc2nnc(CNc3ccc(Cl)cc3)o2)ccc1NC(=O)CC	n	n	n	n	39.9	n
OC(c1ccccc1)(c1ccccc1)C1CCN(CCCOc2ccc(F)cc2)CC1	39	x	x	n	x	n
O=C(CNC(=O)c1nc[nH]c1C(=O)N1CCNCC1)OCc1ccccc1	n	n	n	n	n	n
O=[N+]([O-])c1ccc(OC2OCC(O)C(O)C2O)cc1 (configuration not stated)	n	x	x	n	x	x
CCCCN1CC(COCc2ccccc2)Oc2cccc(Oc3ccc(SC)c(C)c3)c2S1(=O)=O (configuration not stated)	n	x	x	n	x	x
CC12CCC=CC1=C(C=O)C1C2CCC2(C)C(O)CCC12 (configuration not stated)	n	n	n	n	n	n
COc1ccc(-c2csc(NC(=S)NC(=O)/C=C/c3ccco3)n2)cc1Br	n	n	n	n	n	n
N#Cc1cccc(NC(=O)c2cc(C3CCCCN3S(=O)(=O)c3ccccc3)on2)c1 (configuration not stated)	n	x	n	n	n	n
SMILES	TAAR1 agonist	Beta2AR agonist	MC4R antagonist	TAAR1 antagonist	MC4R ag barr	HTR2A ag
Cc1ccc2nc(-c3ccc(NS(C)(=O)=O)cc3)cc(-c3ccccc3)c2c1	n	n	n	n	n	n
CCN(CC(=O)Nc1ccc(NC(C)=O)cc1)C(=O)CCN1C(=O)C2CC=CCC2C1=O (configuration not stated)	n	n	n	n	n	n
COC(=O)c1cc(NCc2ccc3c(c2)OCO3)ccc1N1CCOCC1	n	n	n	n	n	n
Nc1nonc1-n1nnc(C(=O)N/N=C/c2cccc(F)c2)c1-c1ccc2c(c1)OCO2	44.1	n	n	n	n	n
O=C(CNC(=O)/C(=C\c1ccc(F)cc1)NC(=O)c1ccccc1)OCc1ccccc1	n	n	44	n	n	n
CC(=O)Nc1ccc(Nc2ncnc3c2cnn3-c2ccccc2)cc1	38	n	n	n	n	n
O=C(Nc1ccc(F)cc1)C(c1ccccc1)N1CCN(c2cccc(C(F)(F)F)n2)CC1 (configuration not stated)	n	x	x	n	x	n
Cc1c(C(=O)NCc2ccc(F)cc2)sc(=O)n1Cc1ccc(C(=O)c2ccccc2)cc1	n	x	n	53.7	n	n
COc1ccc(N=C2SC(CC(=O)Nc3ccccc3F)C(=O)N2Cc2ccco2)cc1 (configuration not stated)	n	n	n	n	n	n
O=C1COc2ccc(C(=O)COC(=O)c3ccc([N+](=O)[O-])cc3Cl)cc2N1	n	n	n	n	n	n
COc1ccc(S(=O)(=O)NCc2cc(=O)n(C)c(=O)n2C)cc1C	n	n	n	n	n	n
NC(=O)N/N=C/c1cn(-c2ccccc2)nc1-c1cccs1	n	n	n	n	n	n
CC(C)N1C/C(=C/c2cccnc2)C(=O)/C(=C/c2cccnc2)C1	n	n	n	n	n	n
COc1ccc(-c2cc(C(=O)N3CCCC(C(F)(F)F)C3)c3ccccc3n2)cc1OC (configuration not stated)	n	n	n	50	n	n
Cc1cc(NC(=O)c2cccnc2Cl)ccc1NC(=O)c1cc2ccccc2o1	40	n	n	n	n	n
O=C(CC(c1ccccc1)c1ccccc1)Nc1ccc(C(=O)O)cc1	n	n	n	n	n	n
CCOC1=C2[C@H]([C@H]3C(=O)N(c4ccccc4)C(=O)[C@H]3C1)[C@@H](C(C)C)N(S(=O)(=O)c1ccc(C)cc1)[C@H]2c1ccccc1	n	x	x	n	x	n
CC1(C)S[C@@H]2[C@H](NC(=O)[C@H](N)c3ccccc3)C(=O)N2[C@H]1C(=O)OC1OC(=O)c2ccccc21 (some centres not stated)	n	n	n	n	n	n

Screening data (PubChem BioAssay)
